From ChEMBL document CHEMBL1133124, “N(2)-Aroylanthranilamide inhibitors of human factor Xa” (J Med Chem, 2000)

The compounds below were run against Coagulation factor X (Homo sapiens) (UniProt P00742) (assay: Binding affinity for coagulation factor X as apparent association constant (Kass) derived from protease inhibition kinetics.).
Summary of the method: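 Human fXa, 3.2 nM final, in tris/NaCl buffer pH 7.4 with HSA; inhibitor added in MeOH, then chromogenic substrate (0.3 mM stock in water) to start hydrolysis; rates read at 405 nm. Four to eight inhibitor concentrations, n = 3 each.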

Coagulation factor X (Homo sapiens), sequence (P00742 41-179 limits assumed): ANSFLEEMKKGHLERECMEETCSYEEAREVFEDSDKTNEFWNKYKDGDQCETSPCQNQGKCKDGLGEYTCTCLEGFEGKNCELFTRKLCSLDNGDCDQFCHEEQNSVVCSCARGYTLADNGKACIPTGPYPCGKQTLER
Coagulation factor X (Homo sapiens), sequence (P00742 235-488 limits assumed): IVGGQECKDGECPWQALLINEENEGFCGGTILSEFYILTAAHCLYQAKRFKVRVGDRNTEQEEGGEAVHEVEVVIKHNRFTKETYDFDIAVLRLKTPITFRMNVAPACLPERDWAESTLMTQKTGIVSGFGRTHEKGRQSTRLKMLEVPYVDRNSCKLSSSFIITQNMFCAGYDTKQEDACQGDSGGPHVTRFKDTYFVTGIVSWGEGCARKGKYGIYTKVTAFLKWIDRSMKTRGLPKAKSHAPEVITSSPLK

SMILES	K ass
COc1ccc(OCc2ccccc2NC(=O)c2ccc(OC)cc2)cc1	30000 l M-1
COc1ccc(NC(=O)c2ccccc2NC(=O)c2ccc(C(F)(F)F)cc2)cc1	90000 l M-1
COc1ccc(NC(=O)c2cc(N)ccc2NC(=O)c2ccc(N(C)C)cc2)cc1	7e+06 l M-1
COc1ccc(NC(=O)c2ccccc2NC(=O)c2ccc(Cl)c(Cl)c2)cc1	10000 l M-1
CCOc1ccc(C(=O)Nc2ccccc2C(=O)Nc2ccc(OC)cc2)cc1	1e+06 l M-1
COc1ccc(NC(=O)c2ccccc2NC(=O)c2ccc(C(C)O)cc2)cc1 (centres undefined)	400000 l M-1
COc1ccc(NC(=O)c2ccccc2NC(=O)c2ccc(Cl)cc2)cc1	270000 l M-1
COc1ccc(NC(=O)c2ccccc2NC(=O)c2ccc(C(C)C)cc2)cc1	7e+06 l M-1
COc1ccc(/C=C/c2ccccc2NC(=O)c2ccc(OC)cc2)cc1	30000 l M-1
COc1ccc(NC(=O)c2ccccc2NC(=O)c2ccc(C(N)=O)cc2)cc1	1.12e+06 l M-1
COc1ccc(NC(=O)c2ccccc2C(=O)Nc2ccc(OC)cc2)cc1	70000 l M-1
COc1ccc(NC(=O)c2ccccc2NC(=O)c2ccc(C)cc2)cc1	1.8e+06 l M-1
COc1ccc(C(=O)Nc2ccccc2NC(=O)c2ccc(OC)cc2)cc1	1.3e+06 l M-1
COc1ccc(NC(=O)c2ccccc2NC(=O)c2ccc(C(C)=O)cc2)cc1	450000 l M-1
COc1ccc(NC(=O)c2ccccc2NC(=O)c2ccc(OC)cc2)cc1	1.2e+06 l M-1
COc1ccc(NC(=O)c2ccc(N)cc2NC(=O)c2ccc(N(C)C)cc2)cc1	2.27e+07 l M-1
CC(C)(C)c1ccc(C(=O)Nc2ccccc2C(=O)Nc2ccc(Br)cc2)cc1	220000 l M-1
COc1ccc(NC(=O)c2ccccc2NC(=O)c2cccc(Cl)c2)cc1	30000 l M-1
COc1ccc(NC(=O)c2cc(NC(=O)CCC(=O)O)ccc2NC(=O)c2ccc(N(C)C)cc2)cc1	400000 l M-1
COc1ccc(NC(=O)c2ccc(NC(=O)CCC(=O)O)cc2NC(=O)c2ccc(N(C)C)cc2)cc1	9.6e+06 l M-1
CC(C)(C)c1ccc(C(=O)Nc2ccccc2C(=O)Nc2ccc(C(F)(F)F)cc2)cc1	1000 l M-1
COc1ccc(C(=O)Nc2ccccc2NC(=O)c2ccc(N(C)C)cc2)cc1	1.87e+07 l M-1
CCc1ccc(NC(=O)c2ccccc2NC(=O)c2ccc(C(C)(C)C)cc2)cc1	1000 l M-1
COc1ccc(NC(=O)c2ccccc2NC(=O)c2cccc(C)c2)cc1	30000 l M-1
COc1ccc(CCc2ccccc2NC(=O)c2ccc(OC)cc2)cc1	< 1000 l M-1
CC(C)(C)c1ccc(C(=O)Nc2ccccc2C(=O)Nc2ccccc2)cc1	460000 l M-1
COc1ccc(NC(=O)c2ccccc2NC(=O)c2ccc(N(C)C)cc2)cc1	2.01e+07 l M-1
COc1ccc(NC(=O)c2ccccc2NC(=O)c2cccc(N(C)C)c2)cc1	90000 l M-1

Second part, the compound after the results:

K ass	SMILES
< 1000 l M-1	CC(C)(C)c1ccc(C(=O)Nc2ccccc2C(=O)Nc2ccc(OC(F)(F)F)cc2)cc1
4.7e+06 l M-1	COc1ccc(NC(=O)c2ccccc2NC(=O)c2ccc(C(C)(C)C)cc2)cc1
9.6e+06 l M-1	COc1ccc(NC(=O)c2ccc(NC(=O)CCC(=O)O)cc2NC(=O)c2ccc(C(C)(C)C)cc2)cc1
30000 l M-1	COc1ccc(C(=O)Nc2ccccc2C(=O)Nc2ccc(C(C)(C)C)cc2)cc1
3.9e+06 l M-1	COc1ccc(NC(=O)c2ccc(NS(C)(=O)=O)cc2NC(=O)c2ccc(C(C)(C)C)cc2)cc1
4.9e+06 l M-1	COc1ccc(NC(=O)c2cc(NS(=O)(=O)c3ccccc3)ccc2NC(=O)c2ccc(C(C)(C)C)cc2)cc1
6.3e+06 l M-1	COc1ccc(NC(=O)c2ccc(N)cc2NC(=O)c2ccc(C(C)(C)C)cc2)cc1
40000 l M-1	COc1ccc(NC(=O)c2cc(NC(C)=O)ccc2NC(=O)c2ccc(C(C)(C)C)cc2)cc1
3.4e+06 l M-1	Cc1ccc(NC(=O)c2ccccc2NC(=O)c2ccc(C(C)(C)C)cc2)cc1
80000 l M-1	COc1ccc(NC(=O)c2ccc([N+](=O)[O-])cc2NC(=O)c2ccc(C(C)(C)C)cc2)cc1
480000 l M-1	COc1ccc(NC(=O)c2ccccc2NC(=O)c2ccc(C(C)(C)O)cc2)cc1
110000 l M-1	CC(C)(C)c1ccc(C(=O)Nc2ccccc2C(=O)Nc2ccc(F)cc2)cc1
2.5e+06 l M-1	COc1ccc(NC(=O)c2cc(N)ccc2NC(=O)c2ccc(C(C)(C)C)cc2)cc1
1.35e+07 l M-1	COc1ccc(NC(=O)c2cc(NS(C)(=O)=O)ccc2NC(=O)c2ccc(C(C)(C)C)cc2)cc1
2.1e+06 l M-1	COc1ccc(NC(=O)c2cc([N+](=O)[O-])ccc2NC(=O)c2ccc(C(C)(C)C)cc2)cc1
490000 l M-1	CC(C)(C)c1ccc(C(=O)Nc2ccccc2C(=O)Nc2ccc(Cl)cc2)cc1
8e+06 l M-1	COc1ccc(NC(=O)c2ccc(NS(C)(=O)=O)cc2NC(=O)c2ccc(N(C)C)cc2)cc1
5.79e+07 l M-1	COc1ccc(NC(=O)c2cc(NS(C)(=O)=O)ccc2NC(=O)c2ccc(N(C)C)cc2)cc1
2.2e+06 l M-1	COc1ccc(NC(=O)c2ccc(NC(C)=O)cc2NC(=O)c2ccc(C(C)(C)C)cc2)cc1
150000 l M-1	COc1ccc(NC(=O)c2cc(NC(=O)CCC(=O)O)ccc2NC(=O)c2ccc(C(C)(C)C)cc2)cc1
620000 l M-1	COc1ccc(NC(=O)c2ccc(NS(=O)(=O)c3ccccc3)cc2NC(=O)c2ccc(C(C)(C)C)cc2)cc1
